Experimental data: ChEMBL document CHEMBL1128335, “Design and synthesis of piperidine-3-carboxamides as human platelet aggregation inhibitors” (J Med Chem, 1995); call rule not given here

Key:
[1] = Partition coefficient (logP); type: physicochemical; conditions: octanol/water
Homo sapiens [2] = organism: Homo sapiens; test: Inhibitory activity against human platelet aggregation; Inactive; type: functional
Outline: (§1)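 Human citrated PRP (blood:3.2% citrate 8:1; 120g, 15 min, 23 °C), count adjusted to 250 000–300 000/mm^3 with autologous PPP, gassed with 5% CO2/95% air, held at 37 °C. Test compound incubated 4 min. Aggregation triggered with each donor's minimal ADP concentration giving full biphasic response. Light transmission recorded 5.5 min. IC50 from regression of % inhibition on log molar concentration; mean ± SE, 4–6 determinations.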

Homo sapiens [3] = organism: Homo sapiens; test: Inhibitory activity against human platelet aggregation.; type: functional; outline: as §1
Homo sapiens [4] = organism: Homo sapiens; test: Inhibitory activity against human platelet aggregation at 200 uM; type: functional

Compound	logP ([1]; read-out: logP)	IC50 (Homo sapiens [3]; Homo sapiens, read-out: IC50) [µM]	other results
CCCCCCCCCCN1CCCC(NC(=O)C2CCCN(CCCCCCCCCC)C2)C1 (stereo not drawn)	–	–	logP [1]: 9.96; IC50 (Homo sapiens [2]): Not Active
CCN(CC)C(=O)C1CCCN(Cc2ccc(-c3ccc(CN4CCCC(C(=O)N(CC)CC)C4)cc3)cc2)C1 (stereo not drawn)	5.43	478	–
CC(O)C1CCCN(Cc2ccc(CN3CCCC(C(C)O)C3)cc2)C1 (stereo not drawn)	2.3	589	–
O=C(C1CCCN(Cc2ccc(CN3CCCC(C(=O)N(Cc4ccccc4)Cc4ccccc4)C3)cc2)C1)N(Cc1ccccc1)Cc1ccccc1 (stereo not drawn)	8.03	303	–
CCN(CC)C(=O)C1CCCN(Cc2ccccc2Cl)C1 (stereo not drawn)	3.49	2810	–
Br.CCN(CC)C(=O)C1CCCN(Cc2ccc(C(C)(C)C)cc2)C1 (stereo not drawn)	4.83	–	IC50 (Homo sapiens [3]): Not Active; inhibition at 200 µM (Homo sapiens [4]): 2%
CCN(CC)C(=O)C1CCCN(CC2CCC(CN3CCCC(C(=O)N(CC)CC)C3)CC2)C1 (stereo not drawn)	4.57	> 1000	–
CCOC(=O)C1CCCN(Cc2ccc(CN3CCCC(C(=O)OCC)C3)cc2)C1 (stereo not drawn)	4.21	757	–
CCN(CC)C(=O)C1CCCN(Cc2cccc(Cl)c2)C1 (stereo not drawn)	3.49	1650	–
O=C(C1CCCN(Cc2ccc(CN3CCCC(C(=O)N4CCOCC4)C3)cc2)C1)N1CCOCC1 (stereo not drawn)	0.74	1650	–
Br.Br.CCN(CC)C(=O)C1CC(C(=O)N(CC)CC)CN(Cc2ccc(CN3CC(C(=O)N(CC)CC)CC(C(=O)N(CC)CC)C3)cc2)C1 (stereo not drawn)	3.39	–	IC50 (Homo sapiens [2]): Not Active
CCN(CC)C(=O)C1CCCN(Cc2ccccc2)C1 (stereo not drawn)	2.75	7400	–
O=C(C1CCCN(Cc2ccc(CN3CCCC(C(=O)N4CCSCC4)C3)cc2)C1)N1CCSCC1 (stereo not drawn)	2.89	311	–
CC(=O)NCC1CCCN(Cc2ccc(CN3CCCC(CNC(C)=O)C3)cc2)C1 (stereo not drawn)	0.74	–	–
c1cc(CN2CCCCC2)ccc1CN1CCCCC1	3.57	8460	–
CCN(CC)C(=O)C1CCCN(Cc2ccccc2-c2ccccc2CN2CCCC(C(=O)N(CC)CC)C2)C1 (stereo not drawn)	5.43	354	–
O=C(C1CCCN(Cc2ccc(CN3CCCC(C(=O)N4CCC(Cc5ccccc5)CC4)C3)cc2)C1)N1CCC(Cc2ccccc2)CC1 (stereo not drawn)	8.14	277	–
CCN(CC)C(=O)C1CCCN(CN2CC2)C1 (stereo not drawn)	2.43	3250	–
CC1CCCN(Cc2ccc(CN3CCCC(C)C3)cc2)C1 (stereo not drawn)	4.6	> 500	–
O=C(O)C1CCCN(Cc2ccc(CN3CCCC(C(=O)O)C3)cc2)C1 (stereo not drawn)	2.45	> 500	–
CCCCCCCCCCN1CCCC(C(=S)N(CC)CC)C1 (stereo not drawn)	6.53	358	–

Second part, led by results:

logP ([1]; read-out: logP)	IC50 (Homo sapiens [3]; Homo sapiens, read-out: IC50) [µM]	Compound	other results
4.89	214	CCN(CC)C(=O)C1CCCN(CCCCCCCCN2CCCC(C(=O)N(CC)CC)C2)C1 (stereo not drawn)	–
2.75	32.7	O=C(C1CCCN(Cc2ccc(CN3CCCC(C(=O)N4CCCC4)C3)cc2)C1)N1CCCC1 (stereo not drawn)	–
–	25.9	CCCCCCCCCCN1CCCC(C(=O)N2CCC(C3CCN(C(=O)C4CCCN(CCCCCCCCCC)C4)CC3)CC2)C1 (stereo not drawn)	logP [1]: 11.322
5.55	39.3	CCCN(CCC)C(=O)C1CCCN(Cc2ccc(CN3CCCC(C(=O)N(CCC)CCC)C3)cc2)C1 (stereo not drawn)	–
4.63	84.6	CCCCCN1CCCC(C(=O)N2CCCN(C(=O)C3CCCN(CCCCC)C3)CC2)C1 (stereo not drawn)	–
–	23.8	CCCCCCCCCCN1CCCC(C(=O)N2CC(C)N(C(=O)C3CCCN(CCCCCCCCCC)C3)CC2C)C1 (stereo not drawn)	logP [1]: 10.096
5.55	58.8	CC(C)N(C(=O)C1CCCN(Cc2ccc(CN3CCCC(C(=O)N(C(C)C)C(C)C)C3)cc2)C1)C(C)C (stereo not drawn)	–
4.18	53.6	O=C(NCc1ccccc1)C1CCCN(Cc2ccc(CN3CCCC(C(=O)NCc4ccccc4)C3)cc2)C1 (stereo not drawn)	–
5.76	242	CCCCCCCCCCN1CCCC(C(=O)N(CC)CC)C1 (stereo not drawn)	–
3.48	144	CC(C)N(C)C(=O)C1CCCN(Cc2ccc(CN3CCCC(C(=O)N(C)C(C)C)C3)cc2)C1 (stereo not drawn)	–
3.49	217	CCN(CC)C(=O)C1CCCN(Cc2ccc(Cl)cc2)C1 (stereo not drawn)	–
6.59	48.8	CCCCCCN(C)C(=O)C1CCCN(Cc2ccc(CN3CCCC(C(=O)N(C)CCCCCC)C3)cc2)C1 (stereo not drawn)	–
5.55	18.4	CCCCN(CC)C(=O)C1CCCN(Cc2ccc(CN3CCCC(C(=O)N(CC)CCCC)C3)cc2)C1 (stereo not drawn)	–
5.76	37.7	CCN(Cc1ccccc1)C(=O)C1CCCN(Cc2ccc(CN3CCCC(C(=O)N(CC)Cc4ccccc4)C3)cc2)C1 (stereo not drawn)	–
6.96	85.3	CCN(CC)C(=O)C1CCCN(CCCCCCCCCCCCN2CCCC(C(=O)N(CC)CC)C2)C1 (stereo not drawn)	–
4.06	134	COc1cc(CNC(=O)C2CCCN(Cc3ccc(CN4CCCC(C(=O)NCc5cc(OC)c(OC)c(OC)c5)C4)cc3)C2)cc(OC)c1OC (stereo not drawn)	–
3.48	34.6	CCCN(C)C(=O)C1CCCN(Cc2ccc(CN3CCCC(C(=O)N(C)CCC)C3)cc2)C1 (stereo not drawn)	–
3.79	28.9	O=C(C1CCCN(Cc2ccc(CN3CCCC(C(=O)N4CCCCC4)C3)cc2)C1)N1CCCCC1 (stereo not drawn)	–
5.92	207	CCN(CC)C(=O)C1CCCN(CCCCCCCCCCN2CCCC(C(=O)N(CC)CC)C2)C1 (stereo not drawn)	–
–	20.9	CCCCCCCCCCN1CCCC(C(=O)N2CCN(C(=O)C3CCCN(CCCCCCCCCC)C3)C(C)C2)C1 (stereo not drawn)	logP [1]: 9.58
–	22.9	CCCCCCCCCCN1CCCC(C(=O)N2CC(C)N(C(=O)C3CCCN(CCCCCCCCCC)C3)C(C)C2)C1 (stereo not drawn)	logP [1]: 10.096
5.01	51.6	CCN(CC)C(=S)C1CCCN(Cc2ccc(CN3CCCC(C(=S)N(CC)CC)C3)cc2)C1 (stereo not drawn)	–
–	16	CCCCCCCCCCN1CCCC(C(=O)N2CCN(C(=O)C3CCCN(CCCCCCCCCC)C3)CC2)C1 (stereo not drawn)	logP [1]: 9.06
